Compounds with a hit are over-represented: about 0.79% of the library has one in this group of screens.
hIAP block: human IAP inhibitors, primary screen, biochemical, luminescence, uHTS; inhibition, % at 10 µM; purified IAP, CDP-Star luminescence, 30 min; actives 0.12% (n = 330,000); AID 2544, 2010;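 active = inhibition reaching a set limit with compound at 10 µM in the primary screen, cut at about 35% in these data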
Target sequence (P09923 whole entry, looked up): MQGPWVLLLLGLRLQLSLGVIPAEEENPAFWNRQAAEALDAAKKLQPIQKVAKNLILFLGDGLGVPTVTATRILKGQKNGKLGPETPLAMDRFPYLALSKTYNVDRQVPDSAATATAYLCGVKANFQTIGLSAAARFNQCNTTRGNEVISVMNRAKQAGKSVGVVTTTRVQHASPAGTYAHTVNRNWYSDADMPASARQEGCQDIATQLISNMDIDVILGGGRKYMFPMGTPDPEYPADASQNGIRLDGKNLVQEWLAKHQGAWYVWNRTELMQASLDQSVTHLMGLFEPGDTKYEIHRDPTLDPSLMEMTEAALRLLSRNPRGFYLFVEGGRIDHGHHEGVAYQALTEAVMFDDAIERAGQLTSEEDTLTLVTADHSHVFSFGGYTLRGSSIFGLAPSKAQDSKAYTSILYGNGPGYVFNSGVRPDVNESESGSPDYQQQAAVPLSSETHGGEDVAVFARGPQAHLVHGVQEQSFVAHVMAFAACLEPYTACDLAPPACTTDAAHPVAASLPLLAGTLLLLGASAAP
bIAP activator: bovine intestinal alkaline phosphatase activators, primary screen, biochemical, bovine IAP, CDP-star luminescence; actives 0.17% (n = 200,000); purified bovine IAP, 30 min; hits give high values; fold of DMSO-control signal, blank-subtracted; alkaline phosphatase, intestinal [Bos taurus]; activation factor at 20 µM;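 active = activation factor of 2 or more at 20 µM, a signal rise over negative controls twice the positive control's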
mIAP activ: activators of mouse IAP, primary screen, biochemical, luminescence, uHTS | intestinal alkaline phosphatase [Mus musculus] | muIAP, CDP-Star luminescence, 30 min; hits give high values; 1 = vehicle-only enzyme signal, 0 = enzyme-free wells | actives 0.24% (n = 330,000) | activation factor at 10 µM | AID 2805, 2010;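 active = activation factor of at least 2 at 20 µM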
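Assay system: mouse IAP enzyme; reagent: chemiluminescent substrate CDP-Star; dosing: test compounds delivered from DMSO solution; schedule: 30 min at room temperature; measured by: luminescence from enzymatic CDP-Star hydrolysis; controls: DMSO-only wells and no-enzyme negative control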
hIAP activ: human IAP activators, primary screen, biochemical, luminescence, uHTS; Intestinal-type alkaline phosphatase (Homo sapiens), P09923; purified human IAP, CDP-Star luminescence, 30 min; hits give high values; 1 = vehicle-only enzyme, 0 = enzyme-free background; activation factor at 10 µM; actives 0.16% (n = 330,000); AID 2524, 2010;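 active = activation factor of the enzyme at least 2-fold when tested at 20 µM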
bIAP inhibitor: bovine intestinal alkaline phosphatase inhibitors, primary screen, selectivity assay for TNAP inhibitor project, biochemical, bovine IAP, CDP-star luminescence. inhibition, % at 20 µM. 190,000 tested, under 10 active. AID 1019, 2008. purified bovine IAP, 30 min;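 active = over 50% inhibition of intestinal alkaline phosphatase at 20 µM in the single-dose screen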
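test system = bovine IAP enzyme | medium = DEA buffer 100 mM, pH 9.8, with MgCl2 1.0 mM, ZnCl2 0.02 mM | detection = luminescence | dosing = single compound dose of 20 µM, 2% DMSO final | incubation = 30 min reaction at room temperature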
mIAP inh: inhibitors of mouse IAP, primary screen, biochemical, luminescence, uHTS; intestinal alkaline phosphatase [Mus musculus]; purified mouse IAP, CDP-Star luminescence, 30 min; inhibition, % at 10 µM; actives 0.2% (n = 330,000); AID 2806, 2010;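 active = inhibition of at least 40% at 10 µM in the primary screen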
Of the large screens only hits and unclear results are named; the others gave an inactive call.

Cc1nnc(NC(=O)Nc2cccc(Cl)c2)s1	none
C#CCOCCOCCOCCNc1nc(N2CCN(C(=O)CCCCCCCCCCNC(=O)Cn3cc(C[C@@H](C)O)nn3)CC2)nc(N2CCN(C(=O)CCCCCCCCCCNC(=O)[C@H](CCCCN)n3cc(CCCC(=O)O)nn3)CC2)n1	none (no result: bIAP activator, bIAP inhibitor)
CN(C)c1ccc(N=Cc2ccco2)cc1	none
Cc1onc(-c2ccccc2)c1C(=O)NCCCc1ccccc1	none (no result: bIAP activator, bIAP inhibitor)
Cc1nc2cc(C(F)(F)F)ccc2n1C	none
CC(=O)N1N=C(c2ccccc2)CC1c1cccs1 (configuration not stated)	none (no result: bIAP activator, bIAP inhibitor)
CC(=O)c1ccc(OCc2ccc(C(=O)c3ccccc3)cc2)cc1	none
CCOC(=O)CSc1n[nH]c(-c2ccco2)n1	none
CCCOC(=O)c1ccc(Oc2cn[nH]c2-c2ccc(OCC(=O)NN)cc2O)cc1	none (no result: bIAP activator, bIAP inhibitor)
CCOC(=O)C1CCCN(C(=O)CN2C(=O)c3ccccc3S2(=O)=O)C1 (configuration not stated)	none (no result: bIAP activator, bIAP inhibitor)
CCOc1cc(/C=C2\CCC/C(=C\c3cc(Cl)c(O)c(OCC)c3)C2=O)cc(Cl)c1O	mIAP inh 44.1 (no result: bIAP inhibitor)
O=[N+]([O-])c1c(NCCCO)cc(SCc2ccco2)c2nonc12	mIAP inh 54.5
O=C(NCc1cccc2ccccc12)Nc1ccccc1	mIAP activ 2
Cc1onc(-c2ccccc2Cl)c1C(=O)NCc1nnnn1-c1ccc(F)cc1	none (no result: bIAP activator, bIAP inhibitor)
CN(C)c1ccc(N=Nc2cccc(F)c2)cc1	none (no result: bIAP activator, bIAP inhibitor)
Cc1cccc(OCCCCCn2ccnc2)c1C	bIAP activator 3
CCc1ccc(NC(=O)C(CC)Sc2nc3cc4c(cc3c(=O)n2Cc2ccco2)OCO4)cc1 (configuration not stated)	bIAP activator 2.9
O=C(Nc1ccc(N2CCOCC2)cc1)c1ccc2nc(-c3ccco3)c(-c3ccco3)nc2c1	none
O=C(Nc1cccc(Cl)c1)C1CCCCC1	none (no result: bIAP activator, bIAP inhibitor)
O=C(Nc1ccc(F)cc1F)Nc1csc2ccccc12	mIAP activ 2.28 (no result: bIAP activator, bIAP inhibitor)
NC1=NC(=O)/C(=C\c2ccc(-c3ccc(Cl)cc3)o2)S1	none (no result: bIAP activator, bIAP inhibitor)
Cc1ccc(NC(=S)NC2CC3CCC(C2)N3Cc2ccco2)cc1C (configuration not stated)	none
COCC(=O)NC1CC2CCCC(C1)N2Cc1ccccc1 (configuration not stated)	none
O=C(Nc1ccc(Cl)cc1)NC1CCCC1Cc1ccco1 (configuration not stated)	mIAP activ 2.8
Fc1ccc(NC(=S)NC2CC3CCCC(C2)N3Cc2cccs2)cc1 (configuration not stated)	mIAP activ 2.81
O=C(N/N=C/c1ccc(Cl)cc1)Nc1ccccc1	none
O=C(CSc1cc(Cl)ccc1Cl)NCCN1C(=O)CSC1=O	none (no result: bIAP activator, bIAP inhibitor)
COc1cc(NC(=O)C2CCC(CNc3c(N4CCC(C)CC4)c(=O)c3=O)CC2)cc(OC)c1 (configuration not stated)	none
CCCCNc1nc2ccccc2[nH]1	bIAP activator 3.1
Cc1ccc(NC(=S)NCCC(c2ccccc2)c2ccccc2)c(C)c1	mIAP activ 4.1
COc1ccc(C2(C)NC(=O)N(CC(=O)NC3CC3)C2=O)cc1 (configuration not stated)	none (no result: bIAP activator, bIAP inhibitor)
COc1cccc(OC)c1C(=O)Nc1ccccc1Sc1ccccc1	none (no result: bIAP activator, bIAP inhibitor)
NS(=O)(=O)c1ccc(CCNC(=O)C2CCN(C(=O)Nc3ccccc3)CC2)cc1	none (no result: bIAP activator, bIAP inhibitor)
C=C1CCN([C@@H](CC(C)C)C(=O)NCc2ccc(Cl)cc2)S(=O)(=O)c2ccccc21	mIAP inh 45.6 (no result: bIAP activator, bIAP inhibitor)
Cc1ccc(NC2=NC3(CCCCC3)N=C(N)N2)c(C)c1	bIAP activator 3.7
CCCCNC(=O)c1cn(CC)c2ccc(S(=O)(=O)N3CCCC3)cc2c1=O	none (no result: bIAP activator, bIAP inhibitor)
N#Cc1ccc(NC(=O)Nc2ccc(Cl)cc2)cc1	mIAP activ 2.18
CC(NC(=O)NC1CCCCC1)C(c1cccs1)N1CCN(c2ccccc2)CC1 (configuration not stated)	mIAP activ 2
Cc1cc([N+](=O)[O-])cc(/C=N\NC(=O)C2COc3ccccc3O2)c1O (configuration not stated)	mIAP inh 42 (no result: bIAP activator, bIAP inhibitor)
COc1ccc(/C=N/NC(=O)c2cnccn2)cc1O	none
Cc1c(C(C)NC(=O)c2cc(COc3cccc4cnccc34)on2)cnn1C (configuration not stated)	none (no result: bIAP activator, bIAP inhibitor)
COC(=O)/C=C1\S/C(=N/NC(=O)c2ccccc2)NC1=O	none
C=CCN=C(NC#N)SCC(=O)NCc1ccccc1	bIAP activator 2.2
O=C(O)CCCCCn1c(O)c(C=C2N=c3ccccc3=N2)sc1=S	mIAP inh 40
CC(C)(C)n1nnnc1CN1C2CCC1CC(NC(=O)Nc1ccccc1)C2 (configuration not stated)	bIAP activator 2.2
COc1ccc(CCNC(=O)c2cc(-c3ccccc3)c(N3CCOCC3)s2)c(OC)c1OC	none (no result: bIAP activator, bIAP inhibitor)
COc1ccc(Cl)cc1NC(=O)CN1CCC(n2nnc3cc(C)ccc32)CC1	bIAP activator 5.3
CCOc1ccc(CCNC(=O)c2cc(C)nc3ccccc23)cc1OCC	none (no result: bIAP activator, bIAP inhibitor)
O=C(NCCCc1ccccc1)Nc1cccc(Cl)c1	mIAP activ 4.2
Cc1csc(NC(=O)C(Cc2ccccc2)n2cccc2)n1 (configuration not stated)	mIAP inh 43.2
O=C(N1CCN(c2ccccc2F)CC1)C1(c2cccs2)CCOCC1	bIAP activator 3.7
Cc1ccc(S(=O)(=O)N2CCOC23CCN(C(=O)C(=O)NCCC(C)C)CC3)cc1	none (no result: bIAP activator, bIAP inhibitor)
CCCCNC(=O)CSc1nc2cc3c(cc2c(=O)n1CCC(=O)NCCc1ccc(OC)c(OC)c1)OCO3	bIAP activator 2
O=C(NNC(=O)c1cccnc1)Nc1cccc(Cl)c1Cl	none
FC(F)(F)c1cccc(NC(=S)NCC2COc3ccccc3O2)c1 (configuration not stated)	mIAP activ 3.58
CSc1nnc(-c2ccco2)c(-c2ccco2)n1	mIAP inh 45.5
COc1ccc(OC)c(CN2CCC(CNC(=O)Nc3cccc(Cl)c3)CC2)c1	none
CCOC(=O)c1cccc(NC(=S)NCc2ccc(C)cc2)c1	mIAP activ 2.43
CCCCCCCCC(=O)NC(NC(=S)N1CCOCC1)C(Cl)(Cl)Cl (configuration not stated)	mIAP activ 3.4

Assay outcomes (PubChem)
